Source: PMC5338039 (Biochemistry, 2017)
“Also recorded” adds a separate entry of the source.

Tests used:
Type in all cases: cell-based
GPR55 Y3.32F = GPR55 Y3.32F (Homo sapiens, UniProt Q9Y2T6, Y101F); assay: SRE luciferase assay, Y3.32F mutant; settings: Y3.32F
Procedure, shortened: (§1)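 HA-tagged human GPR55 (WT or sequence-confirmed site-directed mutant, pcDNA3) co-transfected by lipofection with pGL4.33 luc2P/SRE reporter into HEK293 cells; 60,000 cells/well, switched to 1% FBS/DMEM after 5 h, overnight. Agonist test compounds (10 mM DMSO stocks) added for 5 h in serum-free DMEM, 37°C. Cells lysed 10 min at room temperature, luciferin injected, luminescence read immediately (RLU). EC50 from sigmoidal nonlinear regression.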

GPR55 Y3.32L = GPR55 Y3.32L (Homo sapiens, UniProt Q9Y2T6, Y101L); assay: SRE luciferase assay, Y3.32L mutant; settings: Y3.32L
Procedure, shortened: as §1

GPR55 F6.55A = GPR55 F6.55A (Homo sapiens, UniProt Q9Y2T6, F246A); assay: SRE luciferase assay, F6.55A mutant; settings: F6.55A
Procedure, shortened: as §1

GPR55 F6.55L = GPR55 F6.55L (Homo sapiens, UniProt Q9Y2T6, F246L); assay: SRE luciferase assay, F6.55L mutant; settings: F6.55L
Procedure, shortened: as §1

GPR55 Q6.58M = GPR55 Q6.58M (Homo sapiens, UniProt Q9Y2T6, Q249M); assay: SRE luciferase assay, Q6.58M mutant; settings: Q6.58M
Procedure, shortened: as §1

GPR55 C(10)A = GPR55 C(10)A (Homo sapiens, UniProt Q9Y2T6, C10A); assay: SRE luciferase assay, C; settings: C(10)A
Procedure, shortened: as §1

GPR55 H(170)F = GPR55 H(170)F (Homo sapiens, UniProt Q9Y2T6, H170F); assay: SRE luciferase assay, H; settings: H(170)F
Procedure, shortened: as §1

GPR55 C(260)A = GPR55 C(260)A (Homo sapiens, UniProt Q9Y2T6, C260A); assay: SRE luciferase assay, C; settings: C(260)A
Procedure, shortened: as §1

GPR55 Q7.36A = GPR55 Q7.36A (Homo sapiens, UniProt Q9Y2T6, Q271A); assay: SRE luciferase assay, Q7.36A mutant; settings: Q7.36A
Procedure, shortened: as §1

GPR55 Q7.36N = GPR55 Q7.36N (Homo sapiens, UniProt Q9Y2T6, Q271N); assay: SRE luciferase assay, Q7.36N mutant; settings: Q7.36N
Procedure, shortened: as §1

GPR55 M3.36A = GPR55 M3.36A (Homo sapiens, UniProt Q9Y2T6, M105A); assay: SRE luciferase assay, M3.36A mutant; settings: M3.36A
Procedure, shortened: as §1

GPR55 F6.48A = GPR55 F6.48A (Homo sapiens, UniProt Q9Y2T6, F239A); assay: SRE luciferase assay, F6.48A mutant; settings: F6.48A
Procedure, shortened: as §1

GPR55 K2.60A = GPR55 K2.60A (Homo sapiens, UniProt Q9Y2T6, K80A); assay: SRE luciferase assay, K2.60A mutant
Procedure, shortened: as §1

GPR55 E3.29A = GPR55 E3.29A (Homo sapiens, UniProt Q9Y2T6, E98A); assay: SRE luciferase assay, E3.29A mutant; settings: E3.29A
Procedure, shortened: as §1

GPR55 E3.29L = GPR55 E3.29L (Homo sapiens, UniProt Q9Y2T6, E98L); assay: SRE luciferase assay, E3.29L mutant; settings: E3.29L
Procedure, shortened: as §1

Chain of GPR55 K2.60A (Q9Y2T6 whole entry K80A): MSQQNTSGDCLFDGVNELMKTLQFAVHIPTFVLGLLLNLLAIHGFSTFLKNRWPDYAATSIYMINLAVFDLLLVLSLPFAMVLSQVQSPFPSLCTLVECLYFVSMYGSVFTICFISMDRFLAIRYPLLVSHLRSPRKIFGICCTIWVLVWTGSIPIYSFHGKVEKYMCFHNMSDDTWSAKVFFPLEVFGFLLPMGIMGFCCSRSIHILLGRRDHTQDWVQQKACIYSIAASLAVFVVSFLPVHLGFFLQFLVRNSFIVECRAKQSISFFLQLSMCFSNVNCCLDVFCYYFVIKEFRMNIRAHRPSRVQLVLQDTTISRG
Chain of GPR55 Y3.32F (Q9Y2T6 whole entry Y101F): as the sequence (Q9Y2T6 whole entry K80A) above, with A80K, Y101F counted along it
Chain of GPR55 Q6.58M (Q9Y2T6 whole entry Q249M): as the sequence (Q9Y2T6 whole entry K80A) above, with A80K, Q249M counted along it
Chain of GPR55 M3.36A (Q9Y2T6 whole entry M105A): as the sequence (Q9Y2T6 whole entry K80A) above, with A80K, M105A counted along it
Chain of GPR55 E3.29A (Q9Y2T6 whole entry E98A): as the sequence (Q9Y2T6 whole entry K80A) above, with A80K, E98A counted along it
Chain of GPR55 Y3.32L (Q9Y2T6 whole entry Y101L): as the sequence (Q9Y2T6 whole entry K80A) above, with A80K, Y101L counted along it
Chain of GPR55 F6.48A (Q9Y2T6 whole entry F239A): as the sequence (Q9Y2T6 whole entry K80A) above, with A80K, F239A counted along it
Chain of GPR55 H(170)F (Q9Y2T6 whole entry H170F): as the sequence (Q9Y2T6 whole entry K80A) above, with A80K, H170F counted along it
Chain of GPR55 Q7.36A (Q9Y2T6 whole entry Q271A): as the sequence (Q9Y2T6 whole entry K80A) above, with A80K, Q271A counted along it
Chain of GPR55 E3.29L (Q9Y2T6 whole entry E98L): as the sequence (Q9Y2T6 whole entry K80A) above, with A80K, E98L counted along it
Chain of GPR55 F6.55A (Q9Y2T6 whole entry F246A): as the sequence (Q9Y2T6 whole entry K80A) above, with A80K, F246A counted along it
Chain of GPR55 C(10)A (Q9Y2T6 whole entry C10A): as the sequence (Q9Y2T6 whole entry K80A) above, with C10A, A80K counted along it
Chain of GPR55 C(260)A (Q9Y2T6 whole entry C260A): as the sequence (Q9Y2T6 whole entry K80A) above, with A80K, C260A counted along it
Chain of GPR55 Q7.36N (Q9Y2T6 whole entry Q271N): as the sequence (Q9Y2T6 whole entry K80A) above, with A80K, Q271N counted along it
Chain of GPR55 F6.55L (Q9Y2T6 whole entry F246L): as the sequence (Q9Y2T6 whole entry K80A) above, with A80K, F246L counted along it

Substance: l-α-lysophosphatidylinositol [LPI]
- SRE response compared with WT (in words) (GPR55 Y3.32F): right shifted curves; also recorded: reduced signaling
- SRE response compared with WT (in words) (GPR55 Y3.32L): right shifted curves; also recorded: reduced signaling
- SRE response compared with WT (in words) (GPR55 F6.55A): little to no effect
- SRE response compared with WT (in words) (GPR55 F6.55L): little to no effect
- SRE response compared with WT (in words) (GPR55 Q6.58M): little to no effect; also recorded: essentially no effect
- SRE response compared with WT (in words) (GPR55 C(10)A): right shifted curves
- SRE response compared with WT (in words) (GPR55 H(170)F): right shifted curves; also recorded: reduced signaling
- SRE response compared with WT (in words) (GPR55 C(260)A): right shifted curves
- SRE response compared with WT (in words) (GPR55 Q7.36A): little to no effect
- SRE response compared with WT (in words) (GPR55 Q7.36N): little to no effect
- SRE response compared with WT (in words) (GPR55 M3.36A): right shifted curves; also recorded: reduces LPI's ability to signal
- SRE response compared with WT (in words) (GPR55 F6.48A): right shifted curves; also recorded: reduces LPI's ability to signal
- SRE response compared with WT (in words) (GPR55 K2.60A): did not show any LPI-induced responses; also recorded: loss of function
- SRE response compared with WT (in words) (GPR55 E3.29A): slight response at high concentrations of LPI; also recorded: loss of function
- SRE response compared with WT (in words) (GPR55 E3.29L): slight response at high concentrations of LPI
